Laboratory results published in ChEMBL document CHEMBL1146683, “Antiproliferative activity of various flavonoids and related compounds: additive effect of interferon-alpha2b” (Bioorg Med Chem Lett, 2004).
Calls of active or inactive are those of the source. No cut-off for these calls is given here.

Each molecule was assayed on WISH (assay: In vitro inhibitory activity against the growth of WISH cell derived from human cervical carcinoma was determined; slight effect).
Assay type: functional, cell-based
In the case of `O=C(O)/C=C/c1ccccc1`, the inhibition is reported as “slight effect”.
With `O=c1cc(-c2ccc(O)cc2)oc2cc(O)cc(O)c12` the inhibition was “Weak activity”.
With `O=c1cc(-c2ccccc2)oc2cc(O)cc(O)c12` the inhibition was “Weak activity”.
In the case of `O=c1cc(-c2ccccc2)oc2c1ccc1ccccc12`, the inhibition is reported as “Weak activity”.
For `COc1cc(OC)c2c(=O)cc(-c3ccccc3)oc2c1`, the inhibition was “slight effect”.
With `O=c1cc(-c2ccccc2)oc2ccc3ccccc3c12` the inhibition was “Weak activity”.
For `O=c1c(O)c(-c2ccc(O)c(O)c2)oc2cc(O)cc(O)c12`, the inhibition was “Weak activity”.

Each molecule was assayed on WISH (assay: (§1) In vitro inhibitory activity against the growth of WISH cell derived from human cervical carcinoma was determined).
Assay type: functional
Summary of the method: (§2)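 WISH cells (HeLa-derived; grown in MEM with 10% FBS, 2 mM L-glutamine and antibiotics), 10,000 per well. Cells exposed 72 h at 37 °C to a concentration series of compound given in DMSO/ethanol (1:10), with controls solvent-matched. Total cell number read colorimetrically as hexosaminidase level. IC50, the molar concentration giving 50% growth inhibition, was taken from dose–response curves.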
With `CCCCOC(=O)/C=C/c1ccc(O)c(O)c1` [BUTYL CAFFEATE] the Inhibition was roughly 70%.
With `O=c1cc(-c2ccccc2[N+](=O)[O-])oc2ccc([N+](=O)[O-])cc12` the Inhibition was roughly 70%.
With `CCOC(=O)/C=C/c1ccc(O)c(O)c1` [ETHYL CAFFEATE] the Inhibition was 50%.
`O=c1cc(-c2ccccc2[N+](=O)[O-])oc2ccccc12` gave an Inhibition of roughly 70%.

The molecules below were run on WISH (assay: as §1).
Assay type: functional, cell-based
Summary of the method: as §2
`CCCCOC(=O)/C=C/c1ccc(O)c(O)c1` [BUTYL CAFFEATE] showed an IC50 of roughly 3000 nM.
For `O=c1cc(-c2ccccc2[N+](=O)[O-])oc2ccc([N+](=O)[O-])cc12`, the IC50 was roughly 3000 nM.
With `O=c1cc(-c2ccccc2[N+](=O)[O-])oc2ccccc12` the IC50 was roughly 3000 nM.

The molecules below were run on WISH (assay: In vitro inhibitory activity against the growth of WISH cell derived from human cervical carcinoma was determined; slight reduction in cell growth).
Assay type: functional, cell-based
With `O=C1CC(c2ccccc2)Oc2ccccc21` (stereo not drawn) the inhibition was “Weak activity”.

Each molecule was assayed on WISH (assay: In vitro inhibitory activity against the growth of WISH cell derived from human cervical carcinoma was determined; Inactive).
Assay type: functional, cell-based
`O=c1cc(-c2ccccc2)oc2ccc([N+](=O)[O-])cc12` was tested, and the inhibition was “inactive”.
`O=c1cc(-c2ccccc2)oc2ccccc12` was tested, and the NA was “inactive”.
For `O=C(O)/C=C/c1ccc(O)c(O)c1`, the NA was “inactive”.
